An excerpt weighted towards active compounds, which were near 2.1% of everything screened.
PKA-R2B act: PKA-R2B complex activation; P22694+P31323; PKA-R2B holoenzyme dissociation, Cy5-IP20 fluorescence polarization; R2B truncated from residue 108, S112A mutant; 0% DMSO only, 100% 113 µM cGMP; activation, % at 11.4 µM; hit rate 0.079% among 340,000; AID 504700;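 active means activation above a cutoff set at the mean over all compounds plus 3 SD, cut at about 18% in these data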;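 further: higher means more holoenzyme dissociation and a rise in polarization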
SR-BI DiI-HDL act: enhances SR-BI lipid uptake from DiI-HDL. CHO ldlA[mSR-BI] cells, DiI-HDL uptake fluorescence, 3 h; 100 = double the neutral-control signal. activation, % at 12.5 µM. hit rate 0.096% among 320,000. AID 504775;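 active means mean replicate activation of at least 60% and every replicate at or above 60%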;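 further: 0% = median plate neutral-control signal and 100% = twice that signal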
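Test system: SR-BI-overexpressing, LDLR-lacking CHO cells. Measured by: DiI fluorescence, bottom read. Medium: Ham's F12 with 0.5% BSA, HEPES 25 mM, pH 7.4. Timing: 3 h uptake period with compound, 37 °C.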
SR-BI DiI inh: blocks mouse SR-BI lipid uptake from DiI-HDL; ldlA[mSR-BI] CHO cells, DiI-HDL uptake fluorescence, 3 h; hit rate 0.96% among 320,000; inhibition, % at 12.5 µM; Q61009;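 active means mean replicate inhibition of at least 70% and a set share of replicates each scoring 70 or more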;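 further: 0% = median of neutral control wells and 100% = median of positive control wells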
PKA-R1A act: PKA-R1A complex activation; PKA-R1A dissociation, Cy5-IP20 fluorescence polarization; scaled: DMSO 0%, 113 µM cGMP 100%; activation, % at 11.4 µM; hit rate 0.083% among 340,000;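 active means percent activation above the mean of all tested compounds plus 3 SD, cut at about 19% in these data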;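 further: higher means more PKAc released from R1A so a rise in polarization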
CDK5 inh: inhibitors of human CDK5/p35 kinase | hit rate 0.01% among 330,000 | Recombinant CDK5/p35, ADP-Glo luminescence, 60 min | AID 488839 | Q00535+Q15078 | inhibition, % at 10 µM;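 active means highest replicate inhibition of at least 50% and at least 75% of replicates reaching 50%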;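 further: plate controls were DMSO neutral control for no effect and GW8510 at 10 µM for full effect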
dFosB activator: activators of mouse delta FosB homodimer | P13346 | purified delta FosB, TAMRA-CDK5 oligo fluorescence polarization; percent of positive-control signal above neutral wells | activation, % at 25 µM | hit rate 0.99% among 340,000 | AID 493131;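 active means mean activation above about 17%, with every replicate also reaching it, limit read from the data, passing the limit was not always enough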
Target sequence (P13346 whole entry, looked up): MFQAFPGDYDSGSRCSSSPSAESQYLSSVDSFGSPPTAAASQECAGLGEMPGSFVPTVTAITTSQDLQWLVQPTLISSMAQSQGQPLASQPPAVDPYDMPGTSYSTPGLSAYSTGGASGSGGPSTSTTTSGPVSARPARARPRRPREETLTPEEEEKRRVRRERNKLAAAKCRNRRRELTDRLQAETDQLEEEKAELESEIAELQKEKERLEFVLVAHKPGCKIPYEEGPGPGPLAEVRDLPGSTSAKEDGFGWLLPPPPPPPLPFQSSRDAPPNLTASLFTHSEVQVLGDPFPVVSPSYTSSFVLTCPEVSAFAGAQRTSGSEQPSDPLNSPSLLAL
Starred values were filed as active, the others as inactive.

`Cc1cc(Br)cc(/C=N/NC(=O)c2ccc3c(c2)OCO3)c1O` gave PKA-R2B act 8.7, SR-BI DiI-HDL act -146.1, SR-BI DiI inh 146.1*, PKA-R1A act -3.4, CDK5 inh 1.0 and dFosB activator 15.3.
For COc1ccc2c(C)cc(SCC(=O)Nc3cc(C(N)=O)cc(C(N)=O)c3)nc2c1 the results were PKA-R2B act 1.9, SR-BI DiI-HDL act -7.1, SR-BI DiI inh 7.1, PKA-R1A act 1.8, CDK5 inh 1.2 and dFosB activator 67.6*.
`C/C(=N\Nc1cc(-c2ccccc2)nc(-c2ccccc2)n1)c1ccc(O)c(C)c1` gave PKA-R2B act 0.7, SR-BI DiI-HDL act -94.3, SR-BI DiI inh 94.3*, PKA-R1A act -4.2, CDK5 inh 0.2 and dFosB activator -13.3.
For O=C(CCN1C(=O)/C(=C\c2ccccc2)SC1=S)NNC(=O)c1ccccc1O the results were PKA-R2B act -4.3, SR-BI DiI-HDL act -99.4, SR-BI DiI inh 99.5*, PKA-R1A act -9.4, CDK5 inh -1.2 and dFosB activator 20.3*.
O=C(Cc1ccccc1)Nc1ccc(N2CCCC2)cc1 was read as PKA-R2B act -4.0, SR-BI DiI-HDL act -34.2, SR-BI DiI inh 34.2, PKA-R1A act -8.1, CDK5 inh 2.6 and dFosB activator 68.1*.
`O=C(Nc1cccc(Cl)c1)c1cc2c(=O)n3ccccc3nc2s1` gave PKA-R2B act -7.5, SR-BI DiI inh 3.0, PKA-R1A act 0.7, CDK5 inh -1.7 and dFosB activator 4.3.
`CCOc1ccccc1/C=N/NC(=O)c1cccc(Cl)c1` gave PKA-R2B act -6.5, SR-BI DiI-HDL act -86.1, SR-BI DiI inh 86.1*, PKA-R1A act -3.8, CDK5 inh 2.3 and dFosB activator 1.2.
Oc1ccccc1C=NNC(=S)Nc1ccc(F)cc1 was read as PKA-R2B act 3.2, SR-BI DiI-HDL act -100.8, SR-BI DiI inh 100.8*, PKA-R1A act -2.1, CDK5 inh 4.3 and dFosB activator -9.6.
Screening Cn1nc(CC(=O)Nc2ccc(N3CCN(C(=O)OC(C)(C)C)CC3)cc2)c2ccccc2c1=O returned PKA-R2B act 6.6, SR-BI DiI-HDL act 12.2, SR-BI DiI inh -12.2, PKA-R1A act -6.1, CDK5 inh 0.0 and dFosB activator 21.4*.
Screening COc1cc(NC(=S)NC(=O)c2c(OC)cccc2OC)ccc1NC(=O)c1cccs1 returned PKA-R2B act 0.2, SR-BI DiI-HDL act -73.8, SR-BI DiI inh 73.8*, PKA-R1A act -2.7, CDK5 inh 1.4 and dFosB activator 0.4.
`Cc1ccc(CN(C)C(=O)c2c(C)nn(-c3ccccc3)c2C)cc1` gave PKA-R2B act -8.4, PKA-R1A act 11.7, CDK5 inh 0.5 and dFosB activator 0.9.
Screening CCOc1ccc(NC(=O)CCC(=O)NNC(=O)COc2ccc(C)cc2)cc1 returned PKA-R2B act -3.5, SR-BI DiI-HDL act -4.3, SR-BI DiI inh 4.3, PKA-R1A act -4.6, CDK5 inh 1.3 and dFosB activator -4.8.
`O=[N+]([O-])c1ccc(O)c(/C=N/Nc2ccc(Cl)nn2)c1` gave PKA-R2B act -8.2, SR-BI DiI-HDL act -106.2, SR-BI DiI inh 106.2*, PKA-R1A act -5.5, CDK5 inh -4.6 and dFosB activator 5.4.
Screening CC1CCC(NCCNC(=O)c2ccco2)CC1 (configuration not stated) returned PKA-R2B act -2.3, PKA-R1A act 9.8, CDK5 inh -0.6 and dFosB activator -4.5.
Screening COc1cc(N)c(Cl)cc1C(=O)N[C@H]1CCN(CCCOc2ccc(F)cc2)C[C@H]1OC returned PKA-R2B act -8.5, SR-BI DiI-HDL act -75.4, SR-BI DiI inh 75.4*, PKA-R1A act -14.9, CDK5 inh -6.1 and dFosB activator -6.1.
CN(Cc1ccccc1)c1ncc(C=O)s1 was read as PKA-R2B act 1.9, SR-BI DiI-HDL act -14.8, SR-BI DiI inh 14.8, PKA-R1A act -1.2, CDK5 inh 0.8 and dFosB activator 1.0.
Cc1cccc(/C=N/NC(=O)c2ccc(NC(=O)c3ccc(F)cc3)cc2)n1 was read as PKA-R2B act -0.9, PKA-R1A act -8.7, CDK5 inh -0.5 and dFosB activator -5.5.
For Cc1c2ccncc2cc2c1[nH]c1ccccc12 the results were PKA-R2B act 6.7, SR-BI DiI-HDL act -46.6, SR-BI DiI inh 46.6, PKA-R1A act 3.7, CDK5 inh 1.4 and dFosB activator 78.3*.
Cc1ccc(OCC(=O)NN=C2C3CC4CC(C3)CC2C4)cc1 was read as PKA-R2B act -1.5, SR-BI DiI-HDL act -9.2, SR-BI DiI inh 9.2, PKA-R1A act -2.6, CDK5 inh 0.5 and dFosB activator -10.1.
For COc1ccccc1OCC(=O)NNC(=O)Nc1ccccc1 the results were PKA-R2B act 1.5, PKA-R1A act -8.5, CDK5 inh 0.1 and dFosB activator 2.9.
For N#Cc1ccc(CN2CCN(C(=O)CCNS(=O)(=O)c3ccc(F)c(Cl)c3)CC2)cc1 the results were PKA-R2B act -9.0, SR-BI DiI-HDL act 2.0, SR-BI DiI inh -2.0, PKA-R1A act -6.4, CDK5 inh 1.9 and dFosB activator -1.9.
`O=C(NNC(=O)C1CCN(S(=O)(=O)c2ccccc2)CC1)c1ccccc1O` gave PKA-R2B act 8.0, SR-BI DiI-HDL act -83.1, SR-BI DiI inh 83.1*, PKA-R1A act -19.1, CDK5 inh 0.1 and dFosB activator -4.1.
CCOc1ccc(S(=O)(=O)N2CCOCC2)cc1NC(=O)CCOc1ccc(C(C)(C)C)cc1 was read as PKA-R2B act -14.4, SR-BI DiI-HDL act 52.8, SR-BI DiI inh -52.8, PKA-R1A act -3.4, CDK5 inh -0.6 and dFosB activator -10.8.
For CCN(CC)S(=O)(=O)c1ccc(-c2nnc(SCc3nnc(-c4ccc(C)cc4)o3)n2CC)cc1 the results were PKA-R2B act -4.8, SR-BI DiI-HDL act -72.1, SR-BI DiI inh 72.1*, PKA-R1A act -0.6, CDK5 inh -4.6 and dFosB activator -2.7.
Screening O=C1Nc2ccccc2/C1=N\N=C\C1=C(N2CCOCC2)C(=C\c2ccccc2)/CC1 returned PKA-R2B act -1.7, SR-BI DiI-HDL act -127.7, SR-BI DiI inh 127.7*, PKA-R1A act -6.3, CDK5 inh 6.7 and dFosB activator 0.1.
Screening CN1C=C/C(=C\c2cc[n+](C)c3ccccc23)c2ccccc21 returned PKA-R2B act -5.4, SR-BI DiI-HDL act 17.6, SR-BI DiI inh -17.6, PKA-R1A act 4.8, CDK5 inh 3.1 and dFosB activator 37.9*.
For O=C(Cc1ccccc1)N/N=C/c1cc(Br)cc(Cl)c1O the results were PKA-R2B act 3.1, SR-BI DiI-HDL act -53.8, SR-BI DiI inh 53.8, PKA-R1A act 2.9, CDK5 inh 1.2 and dFosB activator 54.0*.
